The nature of test [1]: Effect on PRKRIR expression in human HCT-116 cells at 15 uM measured after 6 hrs by LC-MS/MS analysis relative to control. It counts as functional. The procedure, abridged:
(§1)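 HCT116 cells treated 6 h with DMSO, 15 μM or 30 μM compound, then pelleted. Peptides (1 μg) separated on a 25 cm C18 nano-column with a 136 min gradient and analysed by label-free LC-MS/MS on an Orbitrap Eclipse. Searched against the UniProt human database and quantified from normalized abundance. Two independent biological replicates per group; log2 fold change versus DMSO, p < 0.05.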

Test [2] can be described thus: Effect on AUP1 expression in human HCT-116 cells at 30 uM measured after 6 hrs by LC-MS/MS analysis relative to control. It counts as functional. The method, boiled down:
as §1

Test [3] can be described thus: Effect on KNTC1 expression in human HCT-116 cells at 30 uM measured after 6 hrs by LC-MS/MS analysis relative to control. It is filed as functional. The method, boiled down: as §1
Test [4] in a line: Inhibition of His6-tagged p97 C522T mutant (unknown origin) expressed in Escherichia coli BL21 (DE3) assessed as reduction in ATPase activity measured after 60 mins by biomol green reagent based assay. Also noted: species or system Homo sapiens. The method, boiled down:
(§2)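 His6-p97 expressed in E. coli BL21(DE3), purified by Ni-NTA and gel filtration (500–600 kDa fractions, ≥95% pure). Phosphate read by Biomol Green at 635 nm. Eight-dose titrations; IC50 from six replicates. Thiol tests added DTT or cysteine during preincubation.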

Test [5] can be described thus: Effect on AP2M1 expression in human HCT-116 cells at 15 uM measured after 6 hrs by LC-MS/MS analysis relative to control. It is filed as functional. The procedure, abridged: as §1
Test [6] is described as follows: Effect on KNTC1 expression in human HCT-116 cells at 15 uM measured after 6 hrs by LC-MS/MS analysis relative to control. It counts as functional. The procedure, abridged:
as §1

The target of test [7] is Transitional endoplasmic reticulum ATPase (Homo sapiens, UniProt P55072, C522A). Kind of test: Inhibition of His6-tagged p97 C522A mutant (unknown origin) expressed in Escherichia coli BL21 (DE3) assessed as reduction in ATPase activity measured after 60 mins by biomol green reagent based assay. The procedure, abridged: as §2
Test [8] is described as follows: Selectivity ratio of IC50 for inhibition of proteasomal turnover of p97-independent ODD-luciferase reporter substrate in human HeLa cells to IC50 for inhibition of p97 in human HeLa cells assessed as reduction in proteasomal turnover of p97-dependent reporter substrate UbG76V-GFP. The method, boiled down: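 HeLa cells stably carrying both UbG76V-GFP and ODD-Luc, in DMEM with 2.5% FBS, received 4 μM MG132 for 60 min at 37°C. After PBS washes they got cycloheximide plus compound for 120 min at 37°C. GFP was read by confocal imaging, then luminescence after D-luciferin (10 min, r.t.). IC50s for each reporter came from quadruplicates.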

Test [9] can be described thus: Effect on SQSTM1 expression in human HCT-116 cells at 30 uM measured after 6 hrs by LC-MS/MS analysis relative to control. It counts as functional. The procedure, abridged: as §1
Test [10] in a line: Effect on BRIX1 expression in human HCT-116 cells at 15 uM measured after 6 hrs by LC-MS/MS analysis relative to control. It is filed as functional. The method, boiled down:
as §1

Test [11] can be described thus: Effect on EPPK1 expression in human HCT-116 cells at 30 uM measured after 6 hrs by LC-MS/MS analysis relative to control. It counts as functional. The method, boiled down:
as §1

Test [12] in a line: Effect on BRCC3 expression in human HCT-116 cells at 30 uM measured after 6 hrs by LC-MS/MS analysis relative to control. It is filed as functional. The procedure, abridged:
as §1

In test [13] the target is T1, Transitional endoplasmic reticulum ATPase (Homo sapiens, UniProt P55072). Kind of test: Inhibition of p97 in human HeLa cells assessed as reduction in proteasomal turnover of p97-dependent reporter substrate UbG76V-GFP incubated for 120 mins by GFP fluorescence imaging.
Target sequence in this assay (P55072 whole entry): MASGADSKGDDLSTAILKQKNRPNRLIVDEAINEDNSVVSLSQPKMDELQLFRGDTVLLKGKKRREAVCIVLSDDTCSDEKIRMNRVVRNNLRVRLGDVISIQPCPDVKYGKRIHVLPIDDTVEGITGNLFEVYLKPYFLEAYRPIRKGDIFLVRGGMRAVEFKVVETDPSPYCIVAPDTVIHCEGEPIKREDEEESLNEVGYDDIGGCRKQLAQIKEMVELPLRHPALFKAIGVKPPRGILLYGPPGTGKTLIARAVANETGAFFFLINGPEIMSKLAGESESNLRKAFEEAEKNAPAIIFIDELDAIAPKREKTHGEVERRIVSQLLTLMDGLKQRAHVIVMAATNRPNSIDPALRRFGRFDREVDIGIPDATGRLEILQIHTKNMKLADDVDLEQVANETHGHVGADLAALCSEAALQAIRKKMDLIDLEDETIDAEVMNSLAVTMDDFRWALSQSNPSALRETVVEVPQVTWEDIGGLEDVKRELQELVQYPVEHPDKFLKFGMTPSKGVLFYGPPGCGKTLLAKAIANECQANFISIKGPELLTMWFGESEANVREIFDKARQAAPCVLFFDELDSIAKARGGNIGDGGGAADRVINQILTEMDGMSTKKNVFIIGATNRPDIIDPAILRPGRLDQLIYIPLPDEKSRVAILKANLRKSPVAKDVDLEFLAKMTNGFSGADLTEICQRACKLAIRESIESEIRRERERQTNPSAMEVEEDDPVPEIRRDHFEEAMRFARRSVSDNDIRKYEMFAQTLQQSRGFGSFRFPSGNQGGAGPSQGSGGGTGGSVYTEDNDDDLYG
A short description of test [14]: Effect on PRKRIR expression in human HCT-116 cells at 30 uM measured after 6 hrs by LC-MS/MS analysis relative to control. It is filed as functional. The method, boiled down:
as §1

Test [15] concerns the target T1, Transitional endoplasmic reticulum ATPase. Kind of test: Inhibition of His6-tagged p97 (unknown origin) expressed in Escherichia coli BL21 (DE3) assessed as reduction in ATPase activity measured after 60 mins by biomol green reagent based assay. The procedure, abridged:
as §2
Target sequence in this assay (P55072 whole entry): as above

The nature of test [16]: Effect on CDK2AP1 expression in human HCT-116 cells at 30 uM measured after 6 hrs by LC-MS/MS analysis relative to control. It is filed as functional. The method, boiled down:
as §1

The target in test [17] is T1, Transitional endoplasmic reticulum ATPase. Kind of test: Inhibition of p97 (unknown origin) expressed in HEK293 cells co-expressing TCRalpha-GFP assessed as reduction in ERAD-dependent reporter substrate TCRalpha-GFP degradation at 10 uM incubated for 60 to 120 mins by immunoblotting analysis. Conditions: time lower 60.0 min, time upper […]. It counts as cell-based. The method, boiled down:
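HEK293 cells stably expressing TCRα-GFP pretreated with 4 μM MG132 for 1 h and washed. Then incubated with 50 μM cycloheximide plus 10 μM compound for 60 or 120 min before harvest. Immunoblotted with anti-GFP, with anti-p97 as loading control.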
Target sequence in this assay (P55072 2-806 limits assumed): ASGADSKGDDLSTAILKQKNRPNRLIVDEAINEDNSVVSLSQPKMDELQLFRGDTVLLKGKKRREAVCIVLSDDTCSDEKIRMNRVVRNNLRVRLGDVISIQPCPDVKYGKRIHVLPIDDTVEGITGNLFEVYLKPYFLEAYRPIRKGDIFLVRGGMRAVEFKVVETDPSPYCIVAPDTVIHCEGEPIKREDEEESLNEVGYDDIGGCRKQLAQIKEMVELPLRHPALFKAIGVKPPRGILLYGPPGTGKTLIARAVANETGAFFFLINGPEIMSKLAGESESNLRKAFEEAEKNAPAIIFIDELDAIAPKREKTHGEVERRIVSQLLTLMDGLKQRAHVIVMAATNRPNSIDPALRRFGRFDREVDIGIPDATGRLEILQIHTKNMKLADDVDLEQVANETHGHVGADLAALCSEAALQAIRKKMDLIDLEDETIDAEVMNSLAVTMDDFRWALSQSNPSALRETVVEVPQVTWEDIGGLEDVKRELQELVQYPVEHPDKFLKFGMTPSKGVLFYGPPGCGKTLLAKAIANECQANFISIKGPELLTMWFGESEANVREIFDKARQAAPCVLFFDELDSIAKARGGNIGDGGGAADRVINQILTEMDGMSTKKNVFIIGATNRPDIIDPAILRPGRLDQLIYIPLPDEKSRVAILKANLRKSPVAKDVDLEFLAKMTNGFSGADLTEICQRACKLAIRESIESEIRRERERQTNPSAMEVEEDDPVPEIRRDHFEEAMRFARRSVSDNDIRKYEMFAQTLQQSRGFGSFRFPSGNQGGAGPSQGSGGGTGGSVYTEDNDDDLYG

In test [18] the test system is HCT-116. As to the kind of experiment: Antiproliferative activity against CB-5083-resistant human HCT-116 cells after 48 hrs by celltiter-glo luminescence assay. It is filed as functional, cell-based. The method, boiled down:
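CellTiter-Glo viability in HCT116 lines carrying resistance mutations in p97 (CB-5083-resistant: D649A/T688A; NMS-873-resistant: A530T). Cells seeded at 750 or 3000/well within the linear range of a per-line standard curve, in DMEM with 5% FBS. Treated 24 h after seeding with eight three-fold dilutions for 48 h. IC50 from percent growth versus DMSO control; mean ± SEM of four replicate experiments.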

Test [19] is described as follows: Effect on SQSTM1 expression in human HCT-116 cells at 15 uM measured after 6 hrs by LC-MS/MS analysis relative to control. It is filed as functional. The procedure, abridged:
as §1

A further test relates to HeLa. As to the kind of experiment: Antiproliferative activity against human HeLa cells after 48 hrs by celltiter-glo luminescence assay. It is filed as functional, cell-based.
Test [20] is described as follows: Inhibition of proteasomal turnover of p97-independent ODD-luciferase reporter substrate in human HeLa cells incubated for 120 mins by luciferase reporter gene assay. It is filed as functional, cell-based. Conditions: 2 h. The method, boiled down:
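HeLa cells co-expressing UbG76V-GFP and ODD-Luc were seeded at 5000/well in clear DMEM with 2.5% FBS. They were pretreated with 4 μM MG132 for 60 min at 37 °C, washed with PBS, then given cycloheximide plus compound for 120 min at 37 °C and washed. GFP was read by high-content confocal imaging, then luminescence after 10 min with D-luciferin at r.t. IC50 was fitted from quadruplicates.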
Background: A reporter such as luciferase makes a cellular process visible.

The subject of test [21] is HCT-116. As to the kind of experiment: Antiproliferative activity against human HCT-116 cells after 48 hrs by celltiter-glo luminescence assay. It counts as functional, cell-based. The note with it: HCT-116, 48 h.
Test [22] is described as follows: Effect on STIM1 expression in human HCT-116 cells at 30 uM measured after 6 hrs by LC-MS/MS analysis relative to control. It is filed as functional. The procedure, abridged:
as §1

Test [23] in a line: Effect on KEAP1 expression in human HCT-116 cells at 15 uM measured after 6 hrs by LC-MS/MS analysis relative to control. It is filed as functional. The procedure, abridged:
as §1

This note sets out measurements from ChEMBL document CHEMBL4732155 (Eur J Med Chem, 2021).

The source made the active and inactive calls. The rule behind the calls is not given here.

Chain of Transitional endoplasmic reticulum ATPase (Homo sapiens, UniProt P55072, C522A) (P55072 2-806 C522A limits assumed): as the sequence (P55072 2-806 limits assumed) above, with C521A counted along it

What is called IC50 is the concentration needed to halve the response being measured. For `C=CC(=O)Nc1ncnc2c1c(-c1ccccc1)nn2C(C)(C)C`, the log2FC in [1] is listed as 0.69; in test [2], -0.43; in [3], -0.87; in [5], -0.33; in [6], -0.43; in test [9], 0.97. In addition, the log2FC was 0.52 in test [10]; 0.64 in [11]; 0.83 in [12]; 0.68 in [14]; -0.47 in [16]; 0.42 in test [19]. For the same molecule, the log2FC in test [22] is given as 1.65; in [23], -0.46. For the same molecule, the IC50 in test [4] was determined as 82 µM; in test [7], 110 µM; in test [13], 1.6 µM; in [15] it was 0.6 µM; in the test on HeLa, 6.1 µM; in test [20], 35 µM. For the same molecule, the IC50 in the test on HCT-116 [21] is 2.7 µM. In addition, the Selectivity ratio in test [8] is listed as 20. In test [17], the inhibition result was “Active”. Further, the result in the test on HCT-116 [18] was Active.
